# Experiments:
# GPCR receptors [1] = assay: PathHunter β-arrestin gpcrMAX panel, agonist mode; format: cell-based; conditions: summary of Table I
# Method in brief: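 β-Arrestin fused to the EA fragment and GPCR fused to the ED fragment; recruitment restores β-galactosidase, read by chemiluminescence. % agonist = 100 × (mean test − mean vehicle)/(mean max control ligand − mean vehicle). Hit requires >30% activity and mean RLU above baseline + 3 × baseline SD.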
# GPCR receptors [2] = assay: PathHunter β-arrestin gpcrMAX panel, antagonist mode; format: cell-based; conditions: summary of Table II
# Method in brief: (§1)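 GPCR-ED fusion and β-arrestin-EA fusion; arrestin recruitment restores β-galactosidase, read by chemiluminescence. Antagonist mode uses EC80 agonist challenge. % inhibition = 100 × (1 − (test − vehicle RLU)/(EC80 control − vehicle RLU)). Hit requires >35% inhibition and mean RLU below EC80 RLU − 3 × EC80 SD.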
# ADRA2C = assay: PathHunter β-arrestin; format: cell-based; conditions: antagonist mode, 6 μM
# Method in brief: (§2)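 β-Arrestin recruitment assay: the enzyme acceptor is fused to β-arrestin and the ED fragment to the GPCR. Recruitment restores β-galactosidase, read by chemiluminescence. % activity = 100% × (test − vehicle)/(max control ligand − vehicle). % inhibition = 100% × (1 − (test − vehicle)/(EC80 control − vehicle)). An agonist hit needs >30% activity and RLU > baseline + 3×SD. An antagonist hit needs >35% inhibition and RLU < EC80 RLU − 3×SD.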
# AVPR1A = assay: PathHunter β-arrestin; format: cell-based; conditions: antagonist mode, 6 μM
# Method in brief: as §2
# AVPR1B = assay: PathHunter β-arrestin; format: cell-based; conditions: antagonist mode, 6 μM
# Method in brief: as §2
# C5L2 = assay: PathHunter β-arrestin; format: cell-based; conditions: antagonist mode, 6 μM
# Method in brief: as §2
# CALCR = assay: PathHunter β-arrestin; format: cell-based; conditions: 6 μM
# Method in brief: as §2
# CALCRL-RAMP1 = assay: PathHunter β-arrestin; format: cell-based; conditions: antagonist mode, 6 μM
# Method in brief: as §2
# CALCRL-RAMP3 = assay: PathHunter β-arrestin; format: cell-based; conditions: antagonist mode, 6 μM
# Method in brief: as §2
# CCR2 = assay: PathHunter β-arrestin; format: cell-based; conditions: antagonist mode, 6 μM
# Method in brief: as §2
# CRHR1 = assay: PathHunter β-arrestin; format: cell-based; conditions: 6 μM
# Method in brief: (§3)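 Engineered cells express the receptor fused to one β-galactosidase fragment (ED) and β-arrestin fused to the complementing fragment (EA). Receptor activation recruits β-arrestin, which restores enzyme activity, and this is read by chemiluminescence (RLU). Agonist % activity is 100% × (test − vehicle)/(maximal control ligand − vehicle). Antagonist mode is challenged with an EC80 control agonist, and % inhibition is 100% × (1 − (test − vehicle)/(EC80 − vehicle)). Hits require >30% activity or >35% inhibition, plus a 3×SD RLU margin.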
# CRHR2 = assay: PathHunter β-arrestin; format: cell-based; conditions: antagonist mode, 6 μM
# Method in brief: as §3
# CXCR1 = assay: PathHunter β-arrestin; format: cell-based; conditions: antagonist mode, 6 μM
# Method in brief: as §3
# DRD1 = assay: PathHunter β-arrestin; format: cell-based; conditions: antagonist mode, 6 μM
# Method in brief: as §3
# DRD2S = assay: PathHunter β-arrestin; format: cell-based; conditions: antagonist mode, 6 μM
# Method in brief: as §3
# DRD3 = assay: PathHunter β-arrestin; format: cell-based; conditions: 6 μM
# Method in brief: as §3
# EBI2 = assay: PathHunter β-arrestin; format: cell-based; conditions: antagonist mode, 6 μM
# Method in brief: as §3
# EDG4 = assay: PathHunter β-arrestin; format: cell-based; conditions: antagonist mode, 6 μM
# Method in brief: as §3
# F2RL3 = assay: PathHunter β-arrestin; format: cell-based; conditions: 6 μM
# Method in brief: as §3
# GLP1R = assay: PathHunter β-arrestin; format: cell-based; conditions: antagonist mode, 6 μM
# Method in brief: (§4)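 Vendor-run (DiscoveRx) PathHunter enzyme fragment complementation. β-Arrestin carries the EA fragment and the receptor carries ED; recruitment restores β-gal activity, read by chemiluminescence (RLU). Agonist % activity = vehicle-subtracted RLU relative to max control ligand (gpcrMAX) or to vehicle (orphanMAX). Antagonist % inhibition = 100% × (1 − vehicle-subtracted sample RLU / vehicle-subtracted EC80 agonist control RLU).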
# GPR109B = assay: PathHunter β-arrestin; format: cell-based; conditions: 6 μM
# Method in brief: as §4
# GPR35 = assay: PathHunter β-arrestin; format: cell-based; conditions: 6 μM
# Method in brief: as §4
# GPR92 = assay: PathHunter β-arrestin; format: cell-based; conditions: 6 μM
# Method in brief: as §4
# HRH1 = assay: PathHunter β-arrestin; format: cell-based; conditions: agonist mode, 6 μM
# Method in brief: as §4
# LHCGR = assay: PathHunter β-arrestin; format: cell-based; conditions: antagonist mode, 6 μM
# Method in brief: as §4
# NMU1R = assay: PathHunter β-arrestin; format: cell-based; conditions: 6 μM
# Method in brief: as §4
# NPBWR2 = assay: PathHunter β-arrestin; format: cell-based; conditions: 6 μM
# Method in brief: as §4
# OPRK1 = assay: PathHunter β-arrestin; format: cell-based; conditions: antagonist mode, 6 μM
# Method in brief: as §1
# P2RY1 = assay: PathHunter β-arrestin; format: cell-based; conditions: 6 μM
# Method in brief: (§5)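 β-Arrestin recruitment to GPCR read by β-galactosidase fragment complementation and chemiluminescence. Agonist: % = 100 × (test − vehicle)/(max control ligand − vehicle), hit at >30% and RLU > baseline + 3 SD. Antagonist, against EC80 agonist: % inhibition = 100 × (1 − (test − vehicle)/(EC80 − vehicle)), hit at >35% and RLU < EC80 − 3 SD.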
# P2RY11 = assay: PathHunter β-arrestin; format: cell-based; conditions: 6 μM
# Method in brief: as §5
# PTGFR = assay: PathHunter β-arrestin; format: cell-based; conditions: antagonist mode, 6 μM
# TACR3 = assay: PathHunter β-arrestin; format: cell-based; conditions: antagonist mode, 6 μM
# orphan receptors = assay: orphanMAX β-arrestin panel, agonist mode; format: cell-based; conditions: summary of Table III
# TLR8 = assay: western blot, JJ012 cells; format: cell-based, human; conditions: vs untreated control, overnight incubation
# nucleolin = assay: western blot, JJ012 cells; format: cell-based, human; conditions: vs untreated control, overnight incubation
substance,measurement,setting,value
Proline rich polypeptide 1 [PRP-1],"GPCR coupling, agonist mode",GPCR receptors [1],no indication that PRP-1 was G protein coupled
same,"GPCR coupling, antagonist mode",GPCR receptors [2],no indication that PRP-1 was G protein coupled
same,% Inhibition,ADRA2C,−4%
same,% Inhibition,AVPR1A,−1%
same,% Inhibition,AVPR1B,−2%
same,% Inhibition,C5L2,−5%
same,% Activity,CALCR; agonist mode,1%
same,% Inhibition,CALCR; antagonist mode,1%
same,% Inhibition,CALCRL-RAMP1,4%
same,% Inhibition,CALCRL-RAMP3,1%
same,% Inhibition,CCR2,−3%
same,% Activity,CRHR1; agonist mode,1%
same,% Inhibition,CRHR1; antagonist mode,1%
same,% Inhibition,CRHR2,−2%
same,% Inhibition,CXCR1,−1%
same,% Inhibition,DRD1,−5%
same,% Inhibition,DRD2S,6%
same,% Activity,DRD3; agonist mode,2%
same,% Inhibition,DRD3; antagonist mode,−15%
same,% Inhibition,EBI2,−1%
same,% Inhibition,EDG4,5%
same,% Activity,F2RL3; agonist mode,−1%
same,% Inhibition,F2RL3; antagonist mode,−1%
same,% Inhibition,GLP1R,−9%
same,% Activity,GPR109B; agonist mode,1%
same,% Inhibition,GPR109B; antagonist mode,−6%
same,% Activity,GPR35; agonist mode,1%
same,% Inhibition,GPR35; antagonist mode,−6%
same,% Activity,GPR92; agonist mode,1%
same,% Inhibition,GPR92; antagonist mode,12%
same,% Activity,HRH1,1%
same,% Inhibition,LHCGR,−15%
same,% Activity,NMU1R; agonist mode,1%
same,% Inhibition,NMU1R; antagonist mode,−3%
same,% Activity,NPBWR2; agonist mode,1%
same,% Inhibition,NPBWR2; antagonist mode,−3%
same,% Inhibition,OPRK1,−12%
same,% Activity,P2RY1; agonist mode,−1%
same,% Inhibition,P2RY1; antagonist mode,1%
same,% Activity,P2RY11; agonist mode,1%
same,% Inhibition,P2RY11; antagonist mode,−12%
same,% Inhibition,PTGFR,1%
same,% Inhibition,TACR3,−1%
same,orphan receptor agonism,orphan receptors,neither that this peptide was agonist for orphan receptors
same,protein expression,TLR8,no indication of PRP-1 effect
same,protein expression,nucleolin,no changes in nucleolin protein expression
